Screening results: PubChem BioAssay, several laboratories
Mac1 fbg inh: blocks human CD11b/CD18 adhesion to fibrinogen | P05107+P11215 | K562 CD11b/CD18 adhesion to fibrinogen, ATPlite luminescence; Mn2+ added to activate the integrin | inhibition, % at 10 µM | 93,000 tested, 0.54% active | AID 1497;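 active = primary inhibition of 50% or more at 10 µM, then 40% or more on retest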
Target sequence (P05107 whole entry, looked up, other chains not shown): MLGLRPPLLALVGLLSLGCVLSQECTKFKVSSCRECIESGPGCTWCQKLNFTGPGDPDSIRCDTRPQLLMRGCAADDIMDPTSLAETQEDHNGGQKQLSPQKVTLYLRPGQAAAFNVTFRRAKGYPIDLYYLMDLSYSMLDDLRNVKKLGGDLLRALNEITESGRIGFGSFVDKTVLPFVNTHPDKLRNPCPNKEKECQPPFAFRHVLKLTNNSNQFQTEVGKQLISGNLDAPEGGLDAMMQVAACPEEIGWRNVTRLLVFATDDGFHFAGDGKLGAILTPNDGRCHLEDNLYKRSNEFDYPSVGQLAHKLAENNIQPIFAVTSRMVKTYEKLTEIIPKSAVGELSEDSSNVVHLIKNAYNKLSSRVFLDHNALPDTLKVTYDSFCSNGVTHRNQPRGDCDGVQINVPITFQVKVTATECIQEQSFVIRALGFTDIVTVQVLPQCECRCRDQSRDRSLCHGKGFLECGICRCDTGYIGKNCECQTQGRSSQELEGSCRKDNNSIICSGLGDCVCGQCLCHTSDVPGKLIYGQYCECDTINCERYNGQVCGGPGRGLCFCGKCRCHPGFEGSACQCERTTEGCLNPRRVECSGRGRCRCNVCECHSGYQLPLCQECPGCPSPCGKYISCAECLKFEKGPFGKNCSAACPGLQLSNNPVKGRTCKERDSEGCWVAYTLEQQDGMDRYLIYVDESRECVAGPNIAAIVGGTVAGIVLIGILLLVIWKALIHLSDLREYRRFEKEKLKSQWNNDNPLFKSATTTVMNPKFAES
E coli WT exp: E. coli BW25113 growth inhibition, expanded screen; OD600 absorbance; 98,000 tested, 0.15% active; AID 710; growth inhibition, % at 100 µM;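 active = growth inhibition above about 50% at one test dose, limit read from the data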;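 note: growth measured after 20 h incubation at 37 °C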
Ecoli tolC: growth inhibitors of E. coli BW25113 tolC mutant. OD615. growth inhibition, % at 10 µM (by protocol). 65,000 tested, 2.2% active. AID 573;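 active = growth inhibition at or above a cutoff equal to the mean over every tested compound plus 3 SD, cut at about 60% in these data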;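 note: growth measured after 20 h incubation at 37 °C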
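Test system: E. coli BW25113 ΔtolC::kan bacteria; incubation: 37 °C, 20 h exposure; medium: LB broth supplemented with 50 µg/mL kanamycin; read-out basis: percent growth inhibition; signal: A615 absorbance measurement; compound: 10 µM final, single dose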
Mac1 fbg enh: increases human CD11b/CD18 adhesion to fibrinogen. K562 CD11b/CD18 adhesion to fibrinogen, ATPlite luminescence. activation, % at 10 µM. 93,000 tested, 0.07% active. AID 1499;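 active = 10 µM primary screen giving 50% or more activity, confirmed by 40% or more on retest at that dose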
Phagocytosis inh: inhibitors of macrophage phagocytosis. AID 1029. inhibition, % at 5 µM. J774A.1 macrophage IgG-bead phagocytosis, imaging. 110,000 tested, 0.07% active;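 active = inhibition above the mean of the plate negative controls plus 5 SD, cut at about 13% in these data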;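 note: phagocytic index as fraction of beads internalized from green versus red external bead signal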
Numbers stand for hits; [ ] = another dose, or the depositor's remark. This is one part of a sample in which hits are shown more often than they occur.

CCNc1nc(NCC)nc(SCCOc2ccc(C)cc2)n1 was read as Phagocytosis inh inactive.
Cc1ccc2oc(C(=O)NCc3ccc4c(c3)OCO4)c(C)c2c1 was read as Mac1 fbg inh inactive, E coli WT exp inactive, Ecoli tolC 86, Mac1 fbg enh inactive and Phagocytosis inh inactive.
`COc1ccc(NS(=O)(=O)c2ccc(O)c(C(=O)OCC(=O)Nc3ccc4c(c3)OCCO4)c2)cc1` gave Phagocytosis inh inactive.
`Cc1ccc2nc(-c3ccccc3)cn2c1` gave Mac1 fbg inh 69, E coli WT exp inactive, Ecoli tolC inactive and Mac1 fbg enh inactive.
CN(C)CCCn1c(SCC(=O)N2c3ccccc3Sc3ccccc32)nc2ccccc2c1=O was read as Mac1 fbg inh inactive, Mac1 fbg enh inactive and Phagocytosis inh inactive.
Screening CCc1cc(/C(Cc2csc(C)n2)=N/O)c(O)cc1O returned Mac1 fbg inh 80, E coli WT exp inactive, Mac1 fbg enh inactive and Phagocytosis inh inactive.
O=C(C1CCCO1)N1CCN(C(=S)Nc2ccccc2F)CC1 (centres undefined) was read as Phagocytosis inh inactive.
`O=C(C1CCCCC1)N1CCC(c2nc3c(nnn3Cc3c(F)cccc3Cl)c(=O)[nH]2)CC1` gave Ecoli tolC 89.
Screening C=CCn1c(NC(=O)c2ccccc2)c(C#N)c2nc3ccccc3nc21 returned Ecoli tolC 89.
`O=C(Nc1ccccc1)Nc1cccc(Cl)c1` gave Mac1 fbg inh inactive, E coli WT exp inactive, Mac1 fbg enh inactive and Phagocytosis inh inactive.
Cc1ccc(-c2nc3ccc(NS(=O)(=O)c4ccccc4)cc3[nH]2)o1 was read as Mac1 fbg inh inactive, E coli WT exp inactive, Mac1 fbg enh inactive and Phagocytosis inh 143.
CC(C)(C)NC(=O)C(c1ccco1)N(C(=O)Cn1nnc(-c2ccc(F)cc2)n1)c1cccc(F)c1 (centres undefined) was read as E coli WT exp inactive and Ecoli tolC 66.7.
Screening CC1CCCc2sc3nc(NCc4ccco4)n4ncnc4c3c21 (centres undefined) returned E coli WT exp inactive and Ecoli tolC 81.2.
`CN1CCN(c2nc(-c3ccccc3)c3cc(Cl)ccc3n2)CC1` gave Mac1 fbg inh inactive, E coli WT exp inactive, Ecoli tolC inactive, Mac1 fbg enh inactive and Phagocytosis inh inactive.
CCOC(=O)Cc1nnc2c(Nc3ccccc3F)nc3nonc3n12 was read as Mac1 fbg inh 99, E coli WT exp inactive, Ecoli tolC 79, Mac1 fbg enh inactive and Phagocytosis inh inactive.
For Oc1ccc(Cl)cc1Cc1cc(Cl)ccc1O the results were Ecoli tolC 100.0.
`c1ccc(-c2nc(N3CCN(c4ccccc4)CC3)nc(-n3ccnc3)n2)cc1` gave Mac1 fbg inh inactive, E coli WT exp inactive, Ecoli tolC inactive, Mac1 fbg enh inactive and Phagocytosis inh inactive.
Cc1ccc(CNC(=O)/C=C/c2ccc(S(=O)(=O)N3CCOCC3)cc2)cc1 was read as Phagocytosis inh inactive.
CCCCc1cc(O)c(CCCC)c(O)c1 was read as Mac1 fbg inh inactive, E coli WT exp inactive, Ecoli tolC 63.2, Mac1 fbg enh inactive and Phagocytosis inh inactive.
CCCc1nc(SCC(=O)N2CCCc3ccccc32)c2c(=O)n(C)c(=O)n(C)c2n1 was read as Mac1 fbg inh inactive, E coli WT exp inactive, Ecoli tolC 78.0, Mac1 fbg enh inactive and Phagocytosis inh inactive.
`O=C(CN1CCN(S(=O)(=O)c2ccc(F)cc2)CC1)Nc1ccc2c(c1)OCCO2` gave E coli WT exp inactive and Ecoli tolC inactive.
Cc1ccc(C(=O)N/C(=C\c2ccc(-c3ccc([N+](=O)[O-])cc3)o2)C(=O)NC2CCS(=O)(=O)C2)cc1 (centres undefined) was read as Mac1 fbg inh inactive, Mac1 fbg enh inactive and Phagocytosis inh inactive.
For COc1cccc(-c2noc(-c3cccs3)n2)c1 the results were Mac1 fbg inh inactive, E coli WT exp inactive, Ecoli tolC 94, Mac1 fbg enh inactive and Phagocytosis inh inactive.
`O=C(c1ccccc1)c1nc2ccccc2n(CCCn2c(=O)c(C(=O)c3ccccc3)nc3ccccc32)c1=O` gave Mac1 fbg inh inactive, E coli WT exp inactive, Mac1 fbg enh 132 and Phagocytosis inh inactive.
`Cc1ccc(-c2noc(C3CCCN(S(=O)(=O)c4ccc5ccccc5c4)C3)n2)o1` (centres undefined) gave Mac1 fbg inh inactive, E coli WT exp inactive, Mac1 fbg enh 53 and Phagocytosis inh inactive.
Screening COC(=O)c1sc(NC(=O)c2ccc(C)o2)nc1C returned Phagocytosis inh inactive.
`CC(C)(C)c1ccc(C(=O)CCCSC2=C(C#N)C(c3ccco3)C3=C(CCCC3=O)N2)cc1` (centres undefined) gave Mac1 fbg inh inactive, E coli WT exp inactive, Ecoli tolC 80, Mac1 fbg enh inactive and Phagocytosis inh inactive.
`CCOC(=O)c1ccc(NC(=S)N(CCCN2CCCC(C)C2)Cc2ccco2)cc1` (centres undefined) gave Phagocytosis inh inactive.
For CCCCCCn1ccc(=N)cc1 the results were Mac1 fbg inh 56, E coli WT exp inactive, Ecoli tolC inactive, Mac1 fbg enh inactive and Phagocytosis inh inactive.
Screening COc1ccccc1-c1nnc(SC/C(O)=C(\C#N)c2nc3ccccc3[nH]2)n1C1CCCCC1 returned Ecoli tolC 71 and Phagocytosis inh inactive.
Screening O=C(CCCN1C(=O)c2ccccc2C1=O)N1CCc2ccccc2C1 returned Mac1 fbg inh inactive, E coli WT exp inactive, Mac1 fbg enh inactive and Phagocytosis inh inactive.
`Nc1nncn1C(=O)CCCN1C(=O)c2ccccc2C1=O` gave Mac1 fbg inh inactive, E coli WT exp inactive, Ecoli tolC 96.0, Mac1 fbg enh inactive and Phagocytosis inh inactive.
`CCCCN1C(=O)C2ON(c3ccccc3C)C(c3ccco3)C2C1=O` (centres undefined) gave Mac1 fbg inh inactive, E coli WT exp inactive, Ecoli tolC 61, Mac1 fbg enh inactive and Phagocytosis inh inactive.
For Cc1noc(C)c1COc1ccc(C(=O)OCC(=O)Nc2cccc(S(=O)(=O)N3CCOCC3)c2)cc1 the results were Phagocytosis inh inactive.
`CCOc1ccc(OCc2cccc(C(=O)O)c2)cc1` gave Mac1 fbg inh 59, E coli WT exp inactive, Ecoli tolC inactive, Mac1 fbg enh inactive and Phagocytosis inh inactive.
O=C(Nc1ccn(Cc2ccc(Cl)cc2)n1)c1ccc2c(c1)OCO2 was read as Mac1 fbg inh inactive, E coli WT exp inactive, Ecoli tolC 63, Mac1 fbg enh inactive and Phagocytosis inh inactive.
Screening Cn1c(=O)c2c(SCC(=O)N3CCC(Cc4ccccc4)CC3)nc(C3CC3)nc2n(C)c1=O returned Ecoli tolC inactive.
For OCCN1CCN(c2nc(-c3ccccc3)c3cc(Cl)ccc3n2)CC1 the results were E coli WT exp inactive and Ecoli tolC 100.0.
For CSCc1nnc(NC(=O)c2ccc(S(=O)(=O)N(CC(C)C)CC(C)C)cc2)o1 the results were Mac1 fbg inh inactive, E coli WT exp inactive, Ecoli tolC 99.1, Mac1 fbg enh inactive and Phagocytosis inh inactive.
